# The list is not random: actives were taken first. Their share in the collection is about 4.5%.
# GPR7 antagonist = blocks human GPR7 receptor signaling; 290,000 compounds, 1.1% hits; inhibition, % at 4.4 µM; GPR7-expressing cells, fluorescence antagonist assay; AID 1861; P48145; in the data active = inhibition above about 16%, passing the limit was not always enough;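 note: cells stimulated with the agonist NPW; 0% = agonist with vehicle and 100% = vehicle without agonist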
# TAAR1 ag = human TAAR1 agonism | Q96RJ0 | CHO RD-HGA16 TAAR1, Fluo-8 calcium fluorescence; vehicle wells 0%, saturating PEA agonist 100% | activation, % at 3 µM | 360,000 compounds, 0.99% hits | AID 624467;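 active = activation above the mean activation of all test compounds in the run plus 3 SD, cut at about 38% in these data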
# Target sequence (Q96RJ0 whole entry, looked up): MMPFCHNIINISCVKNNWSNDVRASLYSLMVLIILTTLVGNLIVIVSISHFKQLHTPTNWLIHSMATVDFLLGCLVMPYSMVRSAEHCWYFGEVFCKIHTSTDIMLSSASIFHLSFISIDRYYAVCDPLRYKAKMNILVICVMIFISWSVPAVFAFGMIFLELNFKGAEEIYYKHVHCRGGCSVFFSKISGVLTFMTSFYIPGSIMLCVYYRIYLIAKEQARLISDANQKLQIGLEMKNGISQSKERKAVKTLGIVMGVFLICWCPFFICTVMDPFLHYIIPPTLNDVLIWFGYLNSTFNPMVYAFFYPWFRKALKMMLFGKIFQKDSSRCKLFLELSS
#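 Repeats: no replicates (n 1) | Material: CHO-derived RD-HGA16 cells with stable Gα16 and human TAAR1 | Technique: Kinetic Fluo-8 calcium fluorescence | Schedule: 17-24 h seeding, 75 min 37 °C dye, 30 min RT | Evaluation: % activation from peak over basal fluorescence ratio, DMSO-to-PEA scaled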
# CHO parental Ca = signal in parental CHO cells, OX1R antagonist counter-screen | parental CHO-K1, ATP-induced calcium, Fluo-8 fluorescence | inhibition, % at 5.6 µM | 330,000 compounds, 0.63% hits | AID 463079;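 active = inhibition above that plate's mean sample inhibition plus 3 SD, cut at about 26% in these data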;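 note: 0% = ATP-challenged DMSO wells and 100% = DMSO wells without ATP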
#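 Test system: parental CHO cells; detection: calcium-sensitive Fluo-8 fluorescence; evaluation: percent inhibition of calcium signal; also added: ATP as calcium-mobilizing challenge; repeats: one well per compound; control set: ATP-challenged DMSO wells low, unchallenged DMSO wells high; compound: single nominal dose of 5.6 µM per compound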
# TAAR1 antagonist = antagonists of human TAAR1. Q96RJ0. 360,000 compounds, 1.5% hits. inhibition, % at 3 µM. CHO RD-HGA16 TAAR1, Fluo-8 calcium fluorescence, antagonist;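 active = inhibition above a per-plate cutoff, the mean inhibition of test compounds on that plate plus 3 SD, cut at about 49% in these data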;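 note: 0% = DMSO plus EC80 beta-PEA response and 100% = DMSO alone without agonist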
#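 System: RD-HGA16 CHO cells with stable hTAAR1 and Gα16 | Probe or stimulus: EC80 β-phenethylamine stimulus | Dosing: 3 µM, single point | Times: Dye loading 75 min at 37 °C, then 30 min room temperature | Measured by: Fluo-8 calcium-sensitive fluorescence | Read-out basis: % inhibition of agonist calcium response | Replicates: n of 1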
# OX1R antag-1 = antagonists of human orexin 1 receptor | O43613 | CHO/OX1R cells, Fluo-8 calcium fluorescence, orexin A | inhibition, % at 5 µM | 330,000 compounds, 0.43% hits;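 active = inhibition above its plate's threshold, mean inhibition of all tested compounds on the plate plus 3 SD, cut at about 37% in these data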;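 note: 0% = orexin A challenge wells and 100% = SB-334867-A antagonist wells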
# OX1R antag-2 = antagonists of human orexin 1 receptor (OX1R); O43613; OX1R-expressing cells, FRET antagonist read-out; inhibition, % at 6.6 µM; 330,000 compounds, 1.8% hits; AID 485270; in the data active = inhibition mostly above about 38%, no sharp cut-off; inactive = mostly below about 40%;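 note: 0% = agonist challenge alone and 100% = reference antagonist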
# * = called active by the depositor; / = no result given.
SMILES,GPR7 antagonist,TAAR1 ag,CHO parental Ca,TAAR1 antagonist,OX1R antag-1,OX1R antag-2
O=C(NC(Cc1ccccc1)C(=O)N1CCN(c2ccc(F)cc2)CC1)c1ccccc1 (centres undefined),/,10,/,8,/,/
O=C(COC(=O)C1CCN(S(=O)(=O)c2ccc(Cl)c(C(F)(F)F)c2)CC1)NCc1ccco1,/,1,42*,8,-19,18
Cc1c(NC(=O)CN2C(=O)c3cccc4cccc2c34)c(=O)n(-c2ccccc2)n1C,-1,6,-7,-13,-13,76*
COc1cccc(-c2nn(C)c3sc(C(=O)NCc4ccc(C)o4)cc23)c1,-14,7,-22,11,-25,72*
O=C(Nc1ccc2c(c1)OCO2)c1cc2n(n1)C(C(F)(F)F)CC(c1ccccc1)N2 (centres undefined),-14,32,20,36,-7,12
COc1ccc(NS(=O)(=O)c2ccc(NC(=O)c3ccc(CN4CCOCC4)cc3)cc2)cc1,24*,18,6,36,11,19
Cc1ccccc1C(=O)N[C@H](C(=O)N1CCC[C@H]1C(=O)NCc1ccccc1)c1ccccc1,/,2,/,-37,/,/
COc1ccc(NC(=O)c2cc(-c3cccs3)on2)cc1OC,-15,42*,-7,13,0,21
CSc1nc2c(c(-c3ccc(O)cc3)c1C#N)CCC2,-25,-2,48*,4,9,38
COc1ccc(CCn2c(=N)c(C(=O)NCCN3CCOCC3)cc3c(=O)n4cccc(C)c4nc32)cc1OC,-16,2,7,-7,-4,42
COC(=O)CCCNC(=O)c1ccc(OS(=O)(=O)c2cc([N+](=O)[O-])ccc2C)cc1,/,20,3,17,0,12
Cc1cc(C)n2nc(SCc3cccc(S(=O)(=O)N(C)C)c3)nc2n1,-10,5,8,1,-10,14
Cc1ccc(S(=O)(=O)N2CCCN(C(C)c3nc4ccccc4c(=O)[nH]3)CC2)cc1 (centres undefined),/,-1,-9,12,-15,26
CCN(CC(=O)NC(C)(C)C)C(=O)c1ccc2c(c1)S(=O)(=O)c1ccccc1C2=O,-1,2,-24,-1,-29,56*
Cc1c(Cl)cnc(NC(=O)COC(=O)c2ccc([N+](=O)[O-])s2)c1Cl,-9,0,-14,5,-20,63*
CC1CCCC(NC(=O)COC(=O)c2cccs2)C1C (centres undefined),/,7,4,-9,-3,2
CCCCCCOc1ccc(N2C(=O)CC(SC(=NCC)NCC)C2=O)cc1 (centres undefined),-13,3,-8,21,-4,5
CCCCCCCCCCn1ccc(=N)cc1,23*,18,34*,-3,48*,23
CCOc1ccc(/C=N/NC(=O)c2cc3c(OC)cccc3[nH]2)cc1,-6,5,8,22,-19,24
CCc1c(-c2ccccc2)nc2sc3c(c2c1N)CCCC3,-12,1,1,8,-8,49*
COc1ccc(CCNC(=O)C(=O)NCC2OCCN2S(=O)(=O)c2ccc(OC)cc2)cc1 (centres undefined),4,6,-9,-1,-29,24
Cc1ccc(C(=O)NCC(c2ccco2)N2CCc3ccccc3C2)cc1C (centres undefined),/,12,-25,-28,-36,17
O=C(N/N=C/c1cn(-c2ccccc2)nc1-c1cccs1)c1ccncc1,-2,12,-14,50*,-11,50
Fc1ccccc1CSc1nncn1NCc1cccs1,19*,9,5,13,-7,10
Cc1ccc(NS(=O)(=O)c2cc3[nH]c(=O)c(=O)[nH]c3cc2C)c(C)c1,-9,1,5,-1,0,17
SMILES,GPR7 antagonist,TAAR1 ag,CHO parental Ca,TAAR1 antagonist,OX1R antag-1,OX1R antag-2
COc1ccc2cc3cc(C(=O)NCCCN4CCC(C)CC4)oc3nc2c1,-13,/,-4,/,-19,46*
Cc1ccc(NC(=O)c2cc(-c3ccc(C)c(C)c3O)n[nH]2)cc1C,-7,1,1,13,-8,14
CC(C)n1c(CNC(=O)c2ccccc2F)nnc1SCC(=O)c1ccc(F)cc1,/,39*,/,-16,/,/
COc1ccc(OCC(=O)Nc2cccc(NC(=O)c3ccco3)c2)cc1,-11,6,-13,5,-12,16
Cc1ccc(C(=O)N(CC(=O)Nc2sc(C)c(C)c2C(N)=O)C2CCCC2)cc1,3,11,-8,51*,-31,24
CC(=O)N1CCN(C(=O)c2ccc3c(c2)S(=O)(=O)c2ccccc2C3=O)CC1,-3,3,-14,1,-11,69*
COc1ccc(C(=O)Nc2ccc(C(=O)c3ccccc3)cc2)cc1,/,12,18,27,4,24
O=C(CC1CCCCC1)NCc1ccccc1Cl,-1,-2,-14,-3,-32,9
Cc1ccccc1NC(=O)CSc1nnc(-c2ccccc2)n1-c1ccccc1,6,3,-20,-8,-35,26
O=C(CN1C(=O)/C(=C/c2ccccc2F)Sc2ccccc21)NCC1CCCO1 (centres undefined),-9,-1,-20,5,22,66*
COCc1[nH]nc2c1C(c1ccc(C)cc1)NC2=O (centres undefined),/,1,/,-7,/,/
Cc1ccc(NC(=S)NNC(=O)c2cccc([N+](=O)[O-])c2)cc1Cl,-10,1,-15,-20,-15,40*
COc1ccc(S(=O)(=O)N2C[C@H]3CON(C)[C@H]3C[C@H]2c2ccc(-c3cccc(F)c3)cc2)cc1,/,0,/,21,/,/
O=c1c2ccccc2nc(/C=C/c2ccccc2)n1CCCO,-6,7,-19,9,-24,15
COc1ccc(CCC(=O)NCC(=O)OCc2ccccc2)cc1,-9,3,4,9,-4,-3
NC(=O)c1ccc(N2CCN(S(=O)(=O)c3cccs3)CC2)c([N+](=O)[O-])c1,/,25,46*,22,56*,15
O=C(Nc1ccc(Cl)cc1)c1cc2c(cc1O)[nH]c1ccccc12,43*,8,72*,12,55*,52*
COc1ccc2cc3cc(C(=O)N4CCCCCC4)oc3nc2c1,5,/,-10,/,2,57*
COc1ccc(CCNC(=O)COC(=O)c2ccc(Br)o2)cc1,-1,2,-1,9,-8,18
CC(=O)c1sc(N/N=C/c2cccc([N+](=O)[O-])c2)nc1C,17,2,-11,-1,1,21
